SUMO1-SIM PPI – alters human SUMO1 binding to SIM partners; P63165; SUMO1 binding to a labelled peptide, TR-FRET, 1 h; inhibition, % at 20 µM; 0.33% of 360,000 active; AID 602429; in the data active = inhibition above about 37%
Target sequence (P63165 whole entry, looked up): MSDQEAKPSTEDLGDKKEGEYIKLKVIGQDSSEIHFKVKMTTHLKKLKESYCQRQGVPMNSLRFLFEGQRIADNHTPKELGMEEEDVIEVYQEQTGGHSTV
Scp1 inh – inhibitors of human Scp-1 phosphatase; Recombinant Scp1, phosphopeptide, malachite green phosphate absorbance; inhibition, % at 20 µM; 0.88% of 340,000 active; AID 493091;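 active = inhibition above about 50% at 20 µM, limit read from the data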
Target sequence (Q9GZU7 76-261 limits assumed): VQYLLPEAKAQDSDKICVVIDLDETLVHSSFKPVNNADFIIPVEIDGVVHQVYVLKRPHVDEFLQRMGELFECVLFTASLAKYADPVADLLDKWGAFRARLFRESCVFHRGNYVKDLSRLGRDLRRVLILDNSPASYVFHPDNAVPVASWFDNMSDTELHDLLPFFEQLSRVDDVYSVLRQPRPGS
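Times: enzyme reaction 45 min at room temperature, colour 5 min, stabilisation 30 min. Material: SCP-1 catalytic fragment, aa 76-261. Medium: Acidic Tris acetate buffer with magnesium and detergent. Signal: colorimetric free-phosphate detection, absorbance 630 nm. Read-out basis: % inhibition of SCP-1 phosphate liberation. Reagent: Phosphorylated 17-residue peptide substrate.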
LMPTP inh – LMPTP (human) inhibition | recombinant LMPTP-A, OMFP fluorogenic substrate, fluorescence intensity | 0.22% of 360,000 active | inhibition, % at 20 µM | AID 651560 | P24666;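 active = compounds that cut the enzyme signal by at least half of the control window in the single-dose screen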
Target sequence (P24666 whole entry, looked up): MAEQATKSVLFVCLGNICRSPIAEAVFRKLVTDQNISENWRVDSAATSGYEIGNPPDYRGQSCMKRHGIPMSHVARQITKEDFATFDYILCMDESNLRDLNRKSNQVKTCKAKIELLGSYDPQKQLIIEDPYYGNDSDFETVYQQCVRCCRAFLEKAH
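Assay system: LMPTP-A enzyme. Input: 0.625 nM LMPTP-A final. Probe or stimulus: 400 µM OMFP. Compound dosing: single 20 µM dose. Schedule: 50 min dark incubation at room temperature. Detection: fluorescence intensity of OMFP turnover product. Read-out: percent inhibition versus substrate-only and uninhibited controls. Benchmarks: no-enzyme low control, uninhibited high control.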
GRK2 inh – human GRK2 inhibition via aptamer displacement | 0.59% of 330,000 active | P25098 | inhibition of aptamer binding, % at 10 µM | bead flow cytometry, FAM-aptamer displacement from GRK2;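 active = inhibition of aptamer binding above 40%, roughly 3 SD of noise, on plates passing a quality check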;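 also: median bead fluorescence of bound FAM aptamer so fluorescent compounds give negative values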
DNMT1 inh – blocks human DNA methyltransferase DNMT1; AID 588458; 0.83% of 360,000 active; inhibition (reported as % activation of signal), % at 10 µM; DNMT1 molecular beacon, Hinp1I cleavage, fluorescence; P26358; in the data active = inhibition above about 50%
STEP inh – inhibitors of human striatal-enriched phosphatase STEP. inhibition, % at 20 µM. 0.25% of 360,000 active. recombinant STEP, OMFP fluorogenic substrate, fluorescence. P54829;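 active = inhibition at 20 µM, scaled per plate between control wells, above about 37%, limit read from the data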
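Material: STEP (striatal-enriched tyrosine phosphatase) enzyme, cell-free; Compound dosing: 20 µM single dose in 1% DMSO; Technique: fluorescence read at 480 nm ex / 540 nm em; Times: reaction 20 min, ambient temperature; Medium: 50 mM Bis-Tris pH 6.0 with 2.5 mM DTT and 0.005% Tween 20; Also added: OMFP at 25 µM.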
A number is an active result; n = inactive; x = not tested or not shown; ! = not active in a repeat. In the library only some 2.2% were active in any assay of this set; here they are far more common.

SMILES	SUMO1-SIM PPI	Scp1 inh	LMPTP inh	GRK2 inh	DNMT1 inh	STEP inh
CC(C)CNC(=O)c1c(N)n(Cc2ccc3c(c2)OCO3)c2nc3ccccc3nc12	45.9	n	n	n	n	n
CN(C)C1C(=O)C(C(N)=O)=C(O)C2(O)C(=O)C3=C(O)c4c(O)cccc4C(C)(O)C3CC12 (configuration not stated)	n	n	n	n	n	n
O=C1NC(=S)NC(=O)C1=Cc1ccc(Br)s1	n	84.3	n	n	56.9	n
Cc1ccc(OCCOc2cccc(C=C3C(=O)NC(=O)NC3=O)c2)c(C)c1	n	n	n	n	51.7	n
Nc1c(C(=O)NC2CCCC2)c2nc3ccccc3nc2n1CC1CCCO1 (configuration not stated)	40.9	n	n	n	n	n
CNS(=O)(=O)c1ccc(N=Cc2c(O)n(-c3cccc(C)c3)c(=O)[nH]c2=O)cc1	n	n	n	n	n	n
Nc1ccnn1C1CCNCC1	n	n	n	n	n	n
O=C1CC=C2C3CC4N(CCC45c4cc(O)c(O)cc4N1C25)CC3=CCBr (configuration not stated)	110.7	n	76.8	x	91.2	83.9
CN1/C(=C\C=C\C2=[N+](C)c3ccc4ccccc4c3C2(C)C)C(C)(C)c2ccccc21	x	x	x	84.0	x	x
COc1ccc(OC)c(N2C(=O)NC(=O)/C(=C/c3ccc([N+](=O)[O-])s3)C2=O)c1	47.2	n	n	n	n	n
C=CCN1C(=O)/C(=C/c2ccc3c(c2)CCCN3CCC)C(=O)NC1=S	n	n	n	n	n	n
COc1ccc(-n2nnnc2C(c2cccs2)N2CCC3(CC2)C(=O)NCN3c2ccccc2)cc1 (configuration not stated)	n	x	n	x	n	n
CN(C)CC(C(=O)Cc1ccccc1)c1ccccc1 (configuration not stated)	n	n	n	x	n	n
COc1ccc(/C=N\N=C(N)N)cc1	n	n	n	n	n	n
CCOc1ccc(N2C(=O)NC(=O)/C(=C\c3ccc(N4CCCCC4)o3)C2=O)cc1	n	n	n	n	n	n
CCOc1ccc(N2C(=O)/C(=C/c3ccc(C)o3)C(=O)NC2=S)cc1	n	n	n	n	50.1	n
C[C@]12CCC3C(CC[C@@H]4[C@H]5O[C@H]5CC[C@]34C)C1CC[C@@H]2O (some centres not stated)	n	n	n	x	n	n
CCOC(=O)c1c(NS(=O)(=O)c2ccccc2)n(CCCOC)c2nc3ccccc3nc12	42.7	n	n	n	n	n
O=C1NC(=S)N(c2ccc(F)cc2)C(=O)/C1=C\c1ccoc1	75.1	74.0	n	x	85.3	42.5
N#CC(C#N)=NNc1ccc(S(N)(=O)=O)cc1	n	n	57.3	n	n	n
COC(=O)C1=C(c2ccc(OC(F)(F)F)cc2)C[C@@H]2CC[C@H]1N2C(=O)N1CCCCC1	n	n	n	n	n	n
O=[N+]([O-])c1cccc(C2N3CCCN23)c1 (configuration not stated)	n	n	n	n	n	n
CN(C)[C@@H]1C(=O)C(C(N)=O)=C(O)[C@@]2(O)C(=O)C3=C(O)c4c(O)cccc4[C@@](C)(O)C3[C@H](O)C12 (some centres not stated)	58.7!	n	64.0	n	89.1!	n
COc1ccc(OC)c(N2C(=O)/C(=C/c3ccco3)C(=O)NC2=S)c1	x	89.0	x	100.0	x	x
Fc1ccc(NC(=S)N2Cc3ccccc3-n3nncc3C2)cc1	n	x	n	x	n	n
SMILES	SUMO1-SIM PPI	Scp1 inh	LMPTP inh	GRK2 inh	DNMT1 inh	STEP inh
CN1CCc2cc3c(c4c2C1Cc1ccccc1-4)OCO3 (configuration not stated)	n	n	n	n	59.2	n
CCC(C)NC(=O)c1c(N)n(CCCOC)c2nc3ccccc3nc12 (configuration not stated)	41.3	n	n	n	n	n
C[C@]12CCC3[C@@H](CC[C@@H]4C[C@H](O)CC[C@]34C)[C@@H]1CCC2=O (some centres not stated)	n	n	n	n	n	n
C=CCN1C(=O)NC(=O)/C(=C/c2ccoc2)C1=O	n	n	n	n	50.4	n
O=C1NC(=O)C(=Cc2ccc(-c3ccc(F)cc3O)o2)C(=O)N1	n	95.5	n	n	n	n
O=C1NCN(c2ccccc2)C12CCN(C(c1ccnc3ccccc13)c1nnnn1-c1ccc3c(c1)OCCO3)CC2 (configuration not stated)	n	x	n	x	n	n
O=C1NCN(c2ccccc2)C12CCN(C(c1cc3ccccc3o1)c1nnnn1Cc1ccccc1)CC2 (configuration not stated)	n	x	n	x	n	n
O=C(O)CCC(=O)NCCC1=c2ccccc2=N/C1=C\c1c(O)n(Cc2ccc(F)cc2)c(=S)[nH]c1=O	n	91.9	n	n	n	n
Oc1ccc(O)c2c1C1(Cl)C(Cl)=C(Cl)C2(Cl)C1(Cl)Cl	n	n	n	x	n	n
CC1CCN(S(=O)(=O)c2ccc(NN=C(C#N)C#N)cc2)CC1	x	x	x	n	x	x
CCOC(=O)[C@]12Cc3cc(OC)ccc3[C@H]1N(C(C)C)C(=O)c1cc(OC)ccc12	n	x	n	x	x	x
C[C@@]12CC[C@@H](c3cc4c(cc3C1)OCO4)N2c1ccccc1	n	x	n	x	x	x
Cc1ccc(N2C(=O)NC(=O)/C(=C\C=C\c3ccco3)C2=O)cc1	n	n	n	n	n	n
O=c1[nH]c(=O)n(Cc2ccco2)c(O)c1/C=N/N1CCCCCC1	n	n	n	n	n	n
O=C(O)c1ccc2c(c1)C1C(Cl)C(Sc3ccccc3[N+](=O)[O-])CC1C(c1cccc([N+](=O)[O-])c1)N2 (configuration not stated)	46.0	n	n	x	70.9	n
CN1CCC(n2nccc2N)CC1	43.3	n	n	n	n	n
CC(C)C[C@@H]1COc2cccc(N3CCN(C)CC3)c2S(=O)(=O)N1	n	x	n	x	x	x
O=c1c2ccccc2[se]n1-c1ccccc1	n	101.3	n	n	n	n
Cc1cccc(N2C(=O)NC(=O)/C(=C\C=C\c3ccco3)C2=O)c1	n	n	n	n	n	n
CCN(CC)C(=O)c1ccc2c(c1)C1C(Cl)C(Sc3ccccc3[N+](=O)[O-])CC1C(C(=O)O)N2 (configuration not stated)	64.9	n	n	n	64.5	n
O=C1NC(=O)C(=Cc2ccco2)C(=O)N1	n	n	n	x	81.7	49.5
CC1c2ccccc2-n2nncc2CN1C (configuration not stated)	n	n	n	x	n	n
CC1=CC(C)CC(C)OC(=O)CC(c2ccc(O)cc2)NC(=O)C(Cc2c(Br)[nH]c3ccccc23)N(C)C(=O)C(C)NC(=O)C(C)C1 (configuration not stated)	n	n	n	x	n	n
O=C(O)Cn1cc(C=C2C(=O)NC(=O)NC2=O)c2ccccc21	n	n	n	n	n	n
CN(C)[C@@H]1C(=O)C(C(N)=O)=C(O)[C@@]2(O)C(=O)C3=C(O)c4c(O)cccc4[C@@](C)(O)[C@H]3C[C@@H]12	x	x	x	42.0	x	x
O=C1NC(=S)N(c2ccc(F)cc2)C(=O)/C1=C/c1ccco1	x	x	x	99.0	x	x
